Source: ChEMBL document CHEMBL2401624, “Synthesis and biological evaluation of novel substituted pyrrolo[1,2-a]quinoxaline derivatives as inhibitors of the human protein kinase CK2” (Eur J Med Chem, 2013)

Tests used:
[1] = test system: Jurkat; assay: Antiproliferative activity against human Jurkat cells after 1 to 3 days by MTS assay; format: functional
Procedure, shortened: (§1)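 Leukemic lines grown in RPMI 1640 with 10% FCS, penicillin/streptomycin and L-glutamine at 37°C, 5% CO2. Cells washed twice in PBS, plated in quadruplicate with compound at 0, 1, 5, 10, 20 and 50 µM for 1, 2 and 3 days. MTS added for 3 h at 37°C, absorbance read at 490 nm. CC50 after 3 days by linear regression, mean ± SD of 3 independent experiments.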

[2] = test system: MV4-11; assay: Antiproliferative activity against human MV4-11 cells after 1 to 3 days by MTS assay; format: functional; procedure, shortened: as §1
[3] = test system: U-937; assay: Antiproliferative activity against human U937 cells after 1 to 3 days by MTS assay; format: functional; procedure, shortened: as §1
[4] = Cytotoxicity against human PHA-activated PBMC after 1 to 3 days by MTS assay; format: cell-based
Procedure, shortened: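 PBMNC from blood of healthy volunteers, isolated by Ficoll gradient centrifugation and stimulated with PHA (5 µg/mL). Cells washed in PBS, plated in quadruplicate with compound at 0, 1, 5, 10, 20 and 50 µM for 1 to 3 days. MTS read at 490 nm after 3 h at 37°C. CC50 at day 3 by linear regression, mean ± SD of 3 independent experiments.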

[5] = biological target: Casein kinase II (Homo sapiens, UniProt P19784+P67870+P68400); assay: Inhibition of human recombinant CK2 expressed in Escherichia coli BL21(DE3) using RRRDDDSDDD as substrate after 15 mins by capillary electrophoretic analysis
Casein kinase II, sequence (P67870 whole entry): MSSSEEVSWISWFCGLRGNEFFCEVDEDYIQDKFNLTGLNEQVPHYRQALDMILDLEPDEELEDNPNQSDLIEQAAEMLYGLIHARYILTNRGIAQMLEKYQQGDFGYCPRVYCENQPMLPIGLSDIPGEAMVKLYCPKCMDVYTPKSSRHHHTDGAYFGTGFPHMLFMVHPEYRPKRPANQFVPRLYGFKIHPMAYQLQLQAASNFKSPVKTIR
Casein kinase II, sequence (P68400 whole entry): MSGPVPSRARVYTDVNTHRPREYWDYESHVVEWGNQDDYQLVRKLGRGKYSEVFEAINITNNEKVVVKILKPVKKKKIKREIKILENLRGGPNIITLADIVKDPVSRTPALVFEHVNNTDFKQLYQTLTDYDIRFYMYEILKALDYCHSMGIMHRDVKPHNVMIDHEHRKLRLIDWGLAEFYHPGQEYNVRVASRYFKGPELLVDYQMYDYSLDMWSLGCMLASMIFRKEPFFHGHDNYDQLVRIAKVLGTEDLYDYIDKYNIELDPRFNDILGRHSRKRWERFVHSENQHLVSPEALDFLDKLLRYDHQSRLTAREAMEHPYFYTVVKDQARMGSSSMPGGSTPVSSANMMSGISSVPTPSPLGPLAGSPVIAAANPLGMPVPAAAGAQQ
Casein kinase II, sequence (P19784 whole entry): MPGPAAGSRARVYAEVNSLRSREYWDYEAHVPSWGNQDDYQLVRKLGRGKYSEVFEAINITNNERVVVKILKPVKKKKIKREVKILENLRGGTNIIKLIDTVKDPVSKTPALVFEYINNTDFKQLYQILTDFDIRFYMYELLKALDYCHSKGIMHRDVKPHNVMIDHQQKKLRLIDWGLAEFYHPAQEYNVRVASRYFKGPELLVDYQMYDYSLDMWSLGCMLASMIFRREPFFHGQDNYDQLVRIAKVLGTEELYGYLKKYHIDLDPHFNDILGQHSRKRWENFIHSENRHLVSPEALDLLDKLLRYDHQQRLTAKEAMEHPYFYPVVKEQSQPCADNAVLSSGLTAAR

[6] = test system: K562; assay: Antiproliferative activity against human K562 cells after 1 to 3 days by MTS assay; format: functional; procedure, shortened: as §1
[7] = test system: Jurkat; assay: Selectivity index, ratio of CC50 for human PHA-activated PBMC to CC50 for human Jurkat cells
[8] = test system: MV4-11; assay: Selectivity index, ratio of CC50 for human PHA-activated PBMC to CC50 for human MV4-11 cells

Row | IC50 [5] | SMILES | CC50 [1] | CC50 [2] | CC50 [3] | CC50 [4] | CC50 [6] | Selectivity Index [7] | Selectivity Index [8]
1 | 0.982 µM | O=C(O)c1nc2cc(Nc3cccc(Cl)c3)ccc2n2cccc12 | 31.4 µM | 47 µM | 39.2 µM | > 50 µM | > 50 µM | 1.6 | 
2 | 0.85 µM | C#Cc1cccc(Nc2ccc3c(c2)nc(C(=O)O)c2cccn23)c1 |  |  |  |  |  |  | 
3 | 1.57 µM | O=C(O)c1ccc2c(c1)nc(Nc1cccc(Cl)c1)c1cc(-c3cccnc3)cn12 |  |  |  |  |  |  | 
4 | 0.89 µM | C#Cc1cccc(Nc2nc3cc(C(=O)O)ccc3n3cc(-c4cccnc4)cc23)c1 |  |  |  |  |  |  | 
5 | 8.25 µM | Nc1cccc(C#Cc2ccc3c(c2)nc(C(=O)O)c2cccn23)c1 |  |  |  |  |  |  | 
6 | 4.28 µM | O=C(O)c1cc2c(Nc3cccc(Cl)c3)nc3ccccc3n2c1 | > 50 µM | > 50 µM | > 50 µM | > 50 µM | > 50 µM |  | 
7 | 1.89 µM | C#Cc1cccc(Nc2nc3ccccc3n3cc(C(=O)O)cc23)c1 | 41 µM | > 50 µM | > 50 µM | > 50 µM | > 50 µM |  | 
8 | 0.049 µM | O=C(O)c1ccn2c1c(Nc1cccc(Cl)c1)nc1ccccc12 | > 50 µM | > 50 µM | 47.7 µM | > 50 µM | 42 µM |  | 
9 | 0.134 µM | C#Cc1cccc(Nc2nc3ccccc3n3ccc(C(=O)O)c23)c1 | > 50 µM | > 50 µM | > 50 µM | > 50 µM | > 50 µM |  | 
10 | 0.118 µM | O=C(O)c1ccc2c(c1)nc(Nc1cccc(Cl)c1)c1cccn12 | > 50 µM | 20 µM | > 50 µM | > 50 µM | > 50 µM |  | >2.5
11 | 0.078 µM | C#Cc1cccc(Nc2nc3cc(C(=O)O)ccc3n3cccc23)c1 | > 50 µM | 20 µM | > 50 µM | > 50 µM | > 50 µM |  | >2.5
12 | 0.834 µM | O=C(O)c1ccc2nc(Nc3cccc(Cl)c3)c3cccn3c2c1 | > 50 µM | > 50 µM | > 50 µM | > 50 µM | > 50 µM |  | 
13 | 0.834 µM | C#Cc1cccc(Nc2nc3ccc(C(=O)O)cc3n3cccc23)c1 | > 50 µM | > 50 µM | > 50 µM | > 50 µM | > 50 µM |  | 
14 | 0.04 µM | O=c1oc2c(O)c(O)cc3c(=O)oc4c(O)c(O)cc1c4c23 [ELLAGIC ACID] |  |  |  |  |  |  | 
15 |  | O=C(O)c1ccc2c(c1)nc(Nc1cccc(Cl)c1)c1ccncc12 [SILMITASERTIB] | 4.5 µM | 3 µM | 4.2 µM | 50 µM | 7 µM |  | 
